Results as given in ChEMBL document CHEMBL1148054, “Chemical and bioactive constituents from Zanthoxylum simulans” (J Nat Prod, 1994).
pEC50: −log10 of the molar value. Active and inactive are the calls of the source. The calls are words filed in the database; no cut-off is given here.

What was measured:
HL-60 [1] = assay: Induction of terminal cell differentiation in human HL60 cells assessed as cell viability at 4 uM by trypan blue exclusion method; format: functional; conditions: read-out: Activity
Outline: (§1)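 HL-60 cells preincubated 18 h at 1.2×10^5 cells/ml, then exposed 4 days to samples in DMSO (final 0.1%). Viability by trypan blue exclusion: viable/(viable+dead)×100. Cell counts also taken after 4 days.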

HL-60 [2] = assay: Induction of terminal cell differentiation in human HL60 cells assessed as cell viability at 8.1 uM by trypan blue exclusion method; format: functional; conditions: read-out: Activity; outline: as §1
HL-60 [3] = assay: Induction of terminal cell differentiation in human HL60 cells assessed as cell viability at 16.2 uM by trypan blue exclusion method; format: functional; conditions: read-out: Activity; outline: as §1
HL-60 [4] = assay: Induction of terminal cell differentiation in human HL60 cells assessed as cell viability at 32.3 uM by trypan blue exclusion method; format: functional; conditions: read-out: Activity; outline: as §1
HL-60 [5] = assay: Induction of terminal cell differentiation in human HL60 cells assessed as cell viability at 64.6 uM by trypan blue exclusion method; format: functional; conditions: read-out: Activity; outline: as §1
HL-60 [6] = assay: Induction of terminal cell differentiation in human HL60 cells assessed as naphthol AS-D chloroacetate esterase activity at 4 uM after 4 days; format: functional
Outline: (§2)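 HL-60 cells were grown in RPMI 1640 with 5% heat-inactivated calf serum at 37°, 5% CO2. They were diluted to 1.2×10^5 cells/ml, preincubated 18 h, then exposed 4 days to DMSO-dissolved samples (final DMSO 0.1%, matched vehicle controls). Specific esterase (naphthol AS-D chloroacetate) was scored cytochemically with a commercial kit as the percentage of differentiated cells.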

HL-60 [7] = assay: Induction of terminal cell differentiation in human HL60 cells assessed as naphthol AS-D chloroacetate esterase activity at 8.1 uM after 4 days; format: functional; outline: as §2
HL-60 [8] = assay: Induction of terminal cell differentiation in human HL60 cells assessed as naphthol AS-D chloroacetate esterase activity at 16.2 uM after 4 days; format: functional; outline: as §2
HL-60 [9] = assay: Induction of terminal cell differentiation in human HL60 cells assessed as naphthol AS-D chloroacetate esterase activity at 32.3 uM after 4 days; format: functional; outline: as §2
HL-60 [10] = assay: Cytotoxicity against human HL60 cells at 64.6 uM by naphthol AS-D chloroacetate esterase activity; format: cell-based; conditions: hl-60, 64.6 µM
Outline: (§3)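 After 4-day treatment of HL-60 cells (samples in DMSO, final 0.1%), cells stained cytochemically for α-naphthyl acetate esterase or naphthol AS-D chloroacetate esterase.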

HL-60 [11] = assay: Induction of cell differentiation in human HL60 cells assessed as alpha naphthyl esterase activity at 4 uM after 4 days; format: functional
Outline: (§4)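 HL-60 cells in RPMI 1640 with 5% heat-inactivated calf serum at 37° under 5% CO2. Log-phase cells diluted to 1.2×10^5 cells/ml and preincubated 18 h, then samples added in DMSO (final 0.1%, DMSO controls). Cells scored after 4 days.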

HL-60 [12] = assay: Induction of cell differentiation in human HL60 cells assessed as alpha naphthyl esterase activity at 8.1 uM after 4 days; format: functional; outline: as §4
HL-60 [13] = assay: Induction of cell differentiation in human HL60 cells assessed as alpha naphthyl esterase activity at 16.2 uM after 4 days; format: functional; outline: as §4
HL-60 [14] = assay: Induction of cell differentiation in human HL60 cells assessed as alpha naphthyl esterase activity at 32.3 uM after 4 days; format: functional; outline: as §4
HL-60 [15] = assay: Cytotoxicity against human HL60 cells at 64.6 uM by alpha naphthyl esterase activity assay; format: cell-based; conditions: hl-60, 64.6 µM; outline: as §3
HL-60 [16] = assay: Cytotoxicity against human HL60 cells by [3H]thymidine incorporation assay; format: cell-based
Outline: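 After 4-day sample treatment, 100 μl of HL-60 cells pulsed with 0.5 μCi/ml [3H]thymidine (65 Ci/mmol) for 16 h. Cells harvested and counted by liquid scintillation. Incorporation per 10^6 cells given as sample DPM divided by DMSO-control DPM.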

HL-60 [17] = assay: Induction of terminal cell differentiation in human HL60 cells assessed as inhibition of [3H]thymidine incorporation at 32.3 uM after 4 days by liquid scintillation; format: functional; design: scale not given: the % may be the effect or the level left
Outline: (§5)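 HL-60 cells were kept in RPMI 1640 with 5% heat-inactivated calf serum and penicillin/streptomycin at 37° under 5% CO2. Log-phase cells were diluted to 1.2×10^5 cells/ml and preincubated 18 h. Samples were added in DMSO (final 0.1%; vehicle controls matched) for 4 days. Aliquots then got 0.5 μCi/ml [3H]thymidine for 16 h more, were harvested and scintillation-counted. % incorporation per 10^6 cells = sample DPM / DMSO-control DPM.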

HL-60 [18] = assay: Induction of terminal cell differentiation in human HL60 cells assessed as inhibition of [3H]thymidine incorporation at 16.2 uM after 4 days by liquid scintillation; format: functional; design: scale not given: the % may be the effect or the level left; outline: as §5
HL-60 [19] = assay: Induction of terminal cell differentiation in human HL60 cells assessed as inhibition of [3H]thymidine incorporation at 8.1 uM after 4 days by liquid scintillation; format: functional; design: scale not given: the % may be the effect or the level left; outline: as §5
HL-60 [20] = assay: Induction of terminal cell differentiation in human HL60 cells assessed as inhibition of [3H]thymidine incorporation at 4 uM after 4 days by liquid scintillation; format: functional; design: scale not given: the % may be the effect or the level left; outline: as §5
HL-60 [21] = assay: Induction of terminal cell differentiation in human HL60 cells at 4 uM after 4 days by NBT reduction assay; format: functional
Outline: (§6)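 Log-phase HL-60 cells (RPMI 1640, 5% heat-inactivated calf serum, 37°, 5% CO2) were diluted to 1.2×10^5 cells/ml, preincubated 18 h, then treated 4 days with samples in DMSO (final 0.1%; DMSO controls). 10^6 cells were mixed 1:1 with fresh PBS holding 2 mg/ml NBT and 5 μg/ml TPA, 1 h at 37°. Formazan-positive cells were counted microscopically as % NBT-positive.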

HL-60 [22] = assay: Induction of terminal cell differentiation in human HL60 cells at 8.1 uM after 4 days by NBT reduction assay; format: functional; outline: as §6
HL-60 [23] = assay: Induction of terminal cell differentiation in human HL60 cells at 16.2 uM after 4 days by NBT reduction assay; format: functional; outline: as §6
HL-60 [24] = assay: Induction of terminal cell differentiation in human HL60 cells at 32.3 uM after 4 days by NBT reduction assay; format: functional; outline: as §6
HL-60 [25] = assay: Cytotoxicity against human HL60 cells at 64.6 uM by NBT reduction assay; format: cell-based; conditions: hl-60, 64.6 µM; outline: as §4
Platelet [26] = assay: Antiplatelet activity against rabbit platelet assessed as inhibition of arachidonic acid-induced platelet aggregation at 100 ug/ml; format: functional; conditions: Oryctolagus cuniculus
Platelet [27] = assay: Antiplatelet activity against rabbit platelet assessed as inhibition of collagen-induced platelet aggregation at 100 ug/ml; format: functional; conditions: Oryctolagus cuniculus
Platelet [28] = assay: Antiplatelet activity against rabbit platelet assessed as inhibition of platelet activating factor-induced platelet aggregation at 100 ug/ml; format: functional; conditions: Oryctolagus cuniculus
[29] = Cytotoxicity against human BC1 cells; format: functional; conditions: read-out: ED50 (the source's name)
Outline: (§7)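 Cultured human cancer lines and murine P-388 cells. Complete dose-response data from at least five concentrations of test substance, each tested in duplicate.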

HT-1080 = assay: Cytotoxicity against human HT1080 cells; format: functional; conditions: read-out: ED50 (the source's name); outline: as §7
Lu1 = assay: Cytotoxicity against human Lu1 cells; format: functional; conditions: read-out: ED50 (the source's name); outline: as §7
SK-MEL = assay: Cytotoxicity against human SK-MEL cells; format: functional; conditions: read-out: ED50 (the source's name); outline: as §7
Col2 = assay: Cytotoxicity against human Col2 cells; format: functional; conditions: read-out: ED50 (the source's name); outline: as §7
KB = assay: Cytotoxicity against human KB cells; format: functional; conditions: read-out: ED50 (the source's name); outline: as §7
[30] = Cytotoxicity against human multidrug-resistant KBV1 cells in presence of vinblastine; format: functional; conditions: KB-V1, read-out: ED50 (the source's name); outline: as §7
[31] = Cytotoxicity against human multidrug-resistant KBV1 cells in absence of vinblastine; format: functional; conditions: KB-V1, read-out: ED50 (the source's name); outline: as §7
P388 = assay: Cytotoxicity against mouse P388 cells; format: functional; conditions: read-out: ED50 (the source's name); outline: as §7
A-431 = assay: Cytotoxicity against human A431 cells; format: functional; conditions: read-out: ED50 (the source's name); outline: as §7
LNCaP = assay: Cytotoxicity against human LNCAP cells; format: functional; conditions: read-out: ED50; outline: as §7
ZR-75-1 = assay: Cytotoxicity against human ZR-75-1 cells; format: functional; conditions: ZR-75-1, read-out: ED50; outline: as §7
[32] = Cytotoxicity against human U373 cells; format: functional, U-373MG ATCC; conditions: U373 MG, read-out: ED50; outline: as §7

Structure (SMILES): CC(C)=CCCC1(C)C=Cc2c(c3ccccc3n(C)c2=O)O1 (centres undefined)
- viability at 4 µM (HL-60 [1]): 98%
- viability at 8.1 µM (HL-60 [2]): 95%
- viability at 16.2 µM (HL-60 [3]): 93%
- viability at 32.3 µM (HL-60 [4]): 78%
- viability at 64.6 µM (HL-60 [5]): 9%
- Activity (HL-60 [6]): 5%
- Activity (HL-60 [7]): 5.5%
- Activity (HL-60 [8]): 6.5%
- Activity (HL-60 [9]): 14.5%
- Activity (HL-60 [10]): Toxic
- Activity (HL-60 [11]): 4.5%
- Activity (HL-60 [12]): 5.5%
- Activity (HL-60 [13]): 7.4%
- Activity (HL-60 [14]): 24.3%
- Activity (HL-60 [15]): Toxic
- Activity (HL-60 [16]): Toxic
- Activity (HL-60 [17]): 0%
- Activity (HL-60 [18]): 0%
- Activity (HL-60 [19]): 0%
- Activity (HL-60 [20]): 0%
- Activity (HL-60 [21]): 3.5%
- Activity (HL-60 [22]): 8%
- Activity (HL-60 [23]): 9%
- Activity (HL-60 [24]): 15.4%
- Activity (HL-60 [25]): Toxic
- Activity (Platelet [26]): inactive
- Activity (Platelet [27]): inactive
- Activity (Platelet [28]): inactive
- pEC50 [29]: 4.54
- pEC50 (HT-1080): 4.54
- pEC50 (Lu1): 4.54
- pEC50 (SK-MEL): 4.55
- pEC50 (Col2): 4.52
- pEC50 (KB): 4.82
- pEC50 [30]: 5.19
- pEC50 [31]: 4.67
- pEC50 (P388): 5.28
- pEC50 (A-431): 4.54
- EC50 (LNCaP): 18.7 µM
- EC50 (ZR-75-1): 10 µM
- EC50 [32]: 17.1 µM

Structure (SMILES): Oc1cnc2c(ccc3cc4c(cc32)OCO4)c1
- Activity (Platelet [26]): inactive
- Activity (Platelet [27]): inactive
- Activity (Platelet [28]): inactive
